ChEMBL document CHEMBL1629572 (Antimicrob Agents Chemother, 2009)

What was measured:
[1] = Inhibition of Influenza B virus (B/Yokohama/UT3318/2005)) neuraminidase N294S mutant after 30 mins by fluorescence analysis
Procedure, shortened: (§1)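 Virus NA source was mixed with compound in 32.5 mM MES-NaOH pH 6.5 with 4 mM CaCl2 and preincubated 10 min at room temperature. Reaction ran 30 min at room temperature with 100 μM (final) 4-MU-NANA. Fluorescence was read at ex 360/em 460 nm, in triplicate. IC50 came from linear regression of residual activity against log concentration, using concentrations giving 10–90% residual activity.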

[2] = Inhibition of Influenza B virus (B/Yokohama/UT2203/2005)) neuraminidase N294S mutant after 30 mins by fluorescence analysis; procedure, shortened: as §1

| Compound | IC50 [1] [nM] | IC50 [2] [nM] |
| --- | --- | --- |
| CO[C@@H]([C@@H]1OC(C(=O)O)=C[C@H](NC(=N)N)[C@H]1NC(C)=O)[C@H](O)CO [LANINAMIVIR] | 30.2 | 48.9 |
| CC(=O)N[C@H]1[C@H]([C@H](O)[C@H](O)CO)OC(C(=O)O)=C[C@@H]1NC(=N)N [ZANAMIVIR] | 20 | 33.6 |
